Measured values reported in ChEMBL document CHEMBL3763091, “Design, synthesis, and docking studies of afatinib analogs bearing cinnamamide moiety as potent EGFR inhibitors” (Bioorg Med Chem, 2016).

Experiments:
[1] = test system: HeLa; test: Cytotoxicity against human HeLa cells after 72 hrs by MTT assay; assay type: functional, cell-based
Procedure, shortened: (§1)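 Cells were grown in MEM with 10% FBS. About 4 × 10³ cells per well were seeded and held 24 h at 37 °C in 5% CO₂, then exposed to compound at the indicated final concentrations for 72 h. MTT was added at 5 µg/mL final for 4 h at 37 °C, and formazan was dissolved in DMSO. Absorbance was read at 492 nm against 630 nm reference. Each compound was tested three times per line, and IC₅₀ values were averaged.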

[2] = target: Vascular endothelial growth factor receptor 2 (Homo sapiens, UniProt P35968); test: Inhibition of VEGFR2 (unknown origin) using FAM-labeled peptide as substrate preincubated for 10 mins followed by addition of substrate by mobility shift assay
Chain of Vascular endothelial growth factor receptor 2 (P35968 whole entry): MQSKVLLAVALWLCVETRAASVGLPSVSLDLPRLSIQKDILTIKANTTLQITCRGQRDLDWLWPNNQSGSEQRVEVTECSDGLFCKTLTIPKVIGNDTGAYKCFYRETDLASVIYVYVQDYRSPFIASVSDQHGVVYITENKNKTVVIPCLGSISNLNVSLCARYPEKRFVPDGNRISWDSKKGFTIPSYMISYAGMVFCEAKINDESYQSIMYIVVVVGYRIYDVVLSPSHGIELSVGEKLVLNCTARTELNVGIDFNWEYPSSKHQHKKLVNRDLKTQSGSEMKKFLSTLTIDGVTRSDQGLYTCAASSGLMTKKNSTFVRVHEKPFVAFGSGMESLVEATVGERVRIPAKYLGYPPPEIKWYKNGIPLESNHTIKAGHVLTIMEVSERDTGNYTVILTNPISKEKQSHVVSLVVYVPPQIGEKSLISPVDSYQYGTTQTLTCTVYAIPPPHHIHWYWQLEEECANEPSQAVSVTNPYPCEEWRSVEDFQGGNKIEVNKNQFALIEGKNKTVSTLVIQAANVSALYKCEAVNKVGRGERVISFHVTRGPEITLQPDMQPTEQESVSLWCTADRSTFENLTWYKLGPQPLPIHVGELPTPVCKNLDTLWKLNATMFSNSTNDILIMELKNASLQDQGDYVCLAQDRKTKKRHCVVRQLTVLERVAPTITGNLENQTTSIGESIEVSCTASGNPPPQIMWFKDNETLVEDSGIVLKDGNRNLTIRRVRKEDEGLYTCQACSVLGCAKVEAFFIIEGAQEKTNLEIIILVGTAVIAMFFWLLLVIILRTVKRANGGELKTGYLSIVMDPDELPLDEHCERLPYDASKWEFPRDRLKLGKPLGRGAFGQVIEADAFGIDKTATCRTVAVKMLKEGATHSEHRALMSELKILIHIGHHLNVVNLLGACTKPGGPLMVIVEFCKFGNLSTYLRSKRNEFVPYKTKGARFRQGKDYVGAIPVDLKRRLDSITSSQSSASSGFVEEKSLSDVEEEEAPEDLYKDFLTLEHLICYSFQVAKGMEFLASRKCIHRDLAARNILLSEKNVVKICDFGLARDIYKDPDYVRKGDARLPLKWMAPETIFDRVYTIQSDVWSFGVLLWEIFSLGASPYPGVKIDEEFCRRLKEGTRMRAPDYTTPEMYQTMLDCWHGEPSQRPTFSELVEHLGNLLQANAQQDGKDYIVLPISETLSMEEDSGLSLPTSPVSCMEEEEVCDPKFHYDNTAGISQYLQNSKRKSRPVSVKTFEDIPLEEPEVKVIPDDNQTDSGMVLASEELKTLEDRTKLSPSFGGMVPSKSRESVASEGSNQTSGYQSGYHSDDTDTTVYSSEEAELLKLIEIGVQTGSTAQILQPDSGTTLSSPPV
Procedure, shortened: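 Mobility-shift kinase assay. Compounds were serially diluted in 100% DMSO and combined with enzyme for 10 min at room temperature. FAM-labeled peptide plus ATP was then added and incubated at 28 °C. The reaction was stopped with EDTA-containing buffer. Conversion was read on Caliper, and % inhibition = (max − conversion)/(max − min) × 100. IC₅₀ was averaged from at least two experiments.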

[3] = Cytotoxicity against human PC3 cells after 72 hrs by MTT assay; assay type: functional, cell-based, PC-3; procedure, shortened: as §1
[4] = target: Epidermal growth factor receptor (Homo sapiens, UniProt P00533); test: Inhibition of EGFR (unknown origin) using FAM-labeled peptide as substrate preincubated for 10 mins followed by addition of substrate by mobility shift assay
Chain of Epidermal growth factor receptor (P00533 whole entry): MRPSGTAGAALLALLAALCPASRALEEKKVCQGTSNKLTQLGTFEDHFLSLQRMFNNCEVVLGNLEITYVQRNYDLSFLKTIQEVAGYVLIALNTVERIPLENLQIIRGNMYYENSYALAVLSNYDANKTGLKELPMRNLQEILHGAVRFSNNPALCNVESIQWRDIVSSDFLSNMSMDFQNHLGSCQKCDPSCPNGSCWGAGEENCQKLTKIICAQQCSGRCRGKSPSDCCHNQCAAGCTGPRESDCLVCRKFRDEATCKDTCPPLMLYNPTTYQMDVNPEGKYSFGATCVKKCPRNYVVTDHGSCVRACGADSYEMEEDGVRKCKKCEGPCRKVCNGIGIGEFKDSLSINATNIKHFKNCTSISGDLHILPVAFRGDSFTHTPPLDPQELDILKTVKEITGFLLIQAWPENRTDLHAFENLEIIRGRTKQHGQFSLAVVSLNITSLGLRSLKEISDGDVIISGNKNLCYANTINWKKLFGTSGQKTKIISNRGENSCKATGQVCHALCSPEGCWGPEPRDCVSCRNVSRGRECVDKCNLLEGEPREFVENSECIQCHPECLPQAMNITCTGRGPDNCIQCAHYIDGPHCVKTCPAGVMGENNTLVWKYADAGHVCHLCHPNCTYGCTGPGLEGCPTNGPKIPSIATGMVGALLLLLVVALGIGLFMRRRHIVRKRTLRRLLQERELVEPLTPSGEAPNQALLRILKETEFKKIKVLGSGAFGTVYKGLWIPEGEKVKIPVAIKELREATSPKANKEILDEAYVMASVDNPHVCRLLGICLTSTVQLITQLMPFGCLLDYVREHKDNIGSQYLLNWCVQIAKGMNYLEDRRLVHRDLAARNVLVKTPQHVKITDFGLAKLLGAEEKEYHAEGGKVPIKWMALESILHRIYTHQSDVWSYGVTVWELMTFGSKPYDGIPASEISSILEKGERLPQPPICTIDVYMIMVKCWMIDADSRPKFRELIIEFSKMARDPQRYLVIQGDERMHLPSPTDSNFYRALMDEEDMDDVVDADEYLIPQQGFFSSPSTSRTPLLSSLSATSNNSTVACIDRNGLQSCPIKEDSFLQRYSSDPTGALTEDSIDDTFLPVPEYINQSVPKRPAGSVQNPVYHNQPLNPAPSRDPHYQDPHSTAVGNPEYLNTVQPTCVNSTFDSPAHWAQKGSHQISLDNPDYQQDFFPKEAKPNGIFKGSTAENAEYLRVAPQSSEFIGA

[5] = test system: MCF7; test: Cytotoxicity against human MCF7 cells after 72 hrs by MTT assay; assay type: functional, cell-based; procedure, shortened: as §1
[6] = test system: A549; test: Cytotoxicity against human A549 cells after 72 hrs by MTT assay; assay type: functional, cell-based; procedure, shortened: as §1
[7] = Cytotoxicity against human NSCLC cells; assay type: functional, cell-based
[8] = Homo sapiens, PC-3, 72 h, read-out: IC50
[9] = Homo sapiens, MCF7, 72 h, read-out: IC50
[10] = Homo sapiens, A549, 72 h, read-out: IC50

| SMILES | IC50 [1] [µM] | IC50 [2] [nM] | IC50 [3, 8] [µM] | IC50 [4] [nM] | IC50 [5, 9] [µM] | IC50 [6, 10] [µM] | IC50 ([5]; mcf7) | IC50 ([6]; a549) | IC50 ([3]; pc-3) | IC50 [7] [nM] |
| --- | --- | --- | --- | --- | --- | --- | --- | --- | --- | --- |
| COc1ccc(/C=C/C(=O)Nc2cc3c(Nc4ccc(F)c(Cl)c4)ncnc3cc2O[C@H]2CCOC2)cc1 | 34.6 | 886 | 2.24 | 9.1 | 5.07 | 3.05 | – | – | – | – |
| O=C(/C=C/c1ccc(F)cc1Cl)Nc1cc2c(Nc3ccc(F)c(Cl)c3)ncnc2cc1O[C@H]1CCOC1 | 37.5 | – | 7.15 | – | 26.2 | 5.19 | – | – | – | – |
| COc1cc2ncnc(Nc3ccc(F)c(Cl)c3)c2cc1NC(=O)/C=C/c1ccc(F)cc1Cl | – | – | 32.7 | – | – | – | Not Active | Not Active | – | – |
| COc1ccc(/C=C/C(=O)Nc2cc3c(Nc4ccc(F)c(Cl)c4)ncnc3cc2OC)cc1 | – | – | – | – | – | – | Not Active | Not Active | Not Active | – |
| COc1ccc(/C=C/C(=O)Nc2cc3c(Nc4ccc(F)c(Cl)c4)ncnc3cc2O[C@H]2CCOC2)c(OC)c1 | 26.4 | – | 2.76 | – | 28.6 | 9.35 | – | – | – | – |
| COc1ccc(OC)c(/C=C/C(=O)Nc2cc3c(Nc4ccc(F)c(Cl)c4)ncnc3cc2OC)c1 | – | – | 28.6 | – | 34.2 | 11.2 | – | – | – | – |
| COc1ccc(/C=C/C(=O)Nc2cc3c(Nc4ccc(F)c(Cl)c4)ncnc3cc2O[C@H]2CCOC2)c(OC)c1OC | 4.83 | 478 | 7.67 | 3.6 | 4.65 | 0.07 | – | – | – | – |
| O=C(/C=C/c1ccccc1[N+](=O)[O-])Nc1cc2c(Nc3ccc(F)c(Cl)c3)ncnc2cc1O[C@H]1CCOC1 | 29.6 | – | 7.76 | – | 28.4 | 8.82 | – | – | – | – |
| COc1cc(/C=C/C(=O)Nc2cc3c(Nc4ccc(F)c(Cl)c4)ncnc3cc2O[C@H]2CCOC2)cc(OC)c1OC | 24.5 | – | 20.5 | – | 28.4 | 4.15 | – | – | – | – |
| COc1cc(/C=C/C(=O)Nc2cc3c(Nc4ccc(F)c(Cl)c4)ncnc3cc2O[C@H]2CCOC2)cc(OC)c1 | 34.2 | – | 25.6 | – | 30.3 | 10.8 | – | – | – | – |
| COc1cc(/C=C/C(=O)Nc2cc3c(Nc4ccc(F)c(Cl)c4)ncnc3cc2OC)cc(OC)c1 | – | – | – | – | 38.5 | – | – | Not Active | Not Active | – |
| O=C(/C=C/c1ccc([N+](=O)[O-])cc1)Nc1cc2c(Nc3ccc(F)c(Cl)c3)ncnc2cc1O[C@H]1CCOC1 | 27.4 | – | 22.8 | – | 26.7 | 12 | – | – | – | – |
| COc1cc(/C=C/C(=O)Nc2cc3c(Nc4ccc(F)c(Cl)c4)ncnc3cc2O[C@H]2CCOC2)cc(OC)c1O | 27.4 | – | 26.5 | – | 30.5 | 26.9 | – | – | – | – |
| O=C(/C=C/c1ccc(Br)cc1)Nc1cc2c(Nc3ccc(F)c(Cl)c3)ncnc2cc1O[C@H]1CCOC1 | 27.4 | – | 28.2 | – | 32.4 | 35.3 | – | – | – | – |
| COc1cc2ncnc(Nc3ccc(F)c(Cl)c3)c2cc1NC(=O)/C=C/c1cc(OC)c(OC)c(OC)c1 | – | – | 38.2 | – | – | – | Not Active | Not Active | – | – |
| COc1cc2ncnc(Nc3ccc(F)c(Cl)c3)c2cc1NC(=O)/C=C/c1ccc(C#N)cc1 | – | – | – | – | – | – | Not Active | Not Active | Not Active | – |
| O=C(/C=C/c1cccc(Cl)c1Cl)Nc1cc2c(Nc3ccc(F)c(Cl)c3)ncnc2cc1O[C@H]1CCOC1 | 30.5 | – | 27.5 | – | 30.1 | 23.2 | – | – | – | – |
| COc1cc2ncnc(Nc3ccc(F)c(Cl)c3)c2cc1NC(=O)/C=C/c1ccccc1[N+](=O)[O-] | – | – | 14.3 | – | 36.5 | 33.2 | – | – | – | – |
| COc1ccc(OC)c(/C=C/C(=O)Nc2cc3c(Nc4ccc(F)c(Cl)c4)ncnc3cc2O[C@H]2CCOC2)c1 | 26.8 | – | 8.73 | – | 36.3 | 7.3 | – | – | – | – |
| O=C(/C=C/c1cc(Br)c(O)c(Br)c1)Nc1cc2c(Nc3ccc(F)c(Cl)c3)ncnc2cc1O[C@H]1CCOC1 | 27.7 | – | 25.5 | – | 30.6 | 28.8 | – | – | – | – |
| COc1ccc(/C=C/C(=O)Nc2cc3c(Nc4ccc(F)c(Cl)c4)ncnc3cc2OC)c(OC)c1 | – | – | 38.5 | – | 36.6 | 33.2 | – | – | – | – |
| N#Cc1ccc(/C=C/C(=O)Nc2cc3c(Nc4ccc(F)c(Cl)c4)ncnc3cc2O[C@H]2CCOC2)cc1 | – | – | 36.6 | – | 9.83 | – | – | Not Active | – | – |
| CN(C)C/C=C/C(=O)Nc1cc2c(Nc3ccc(F)c(Cl)c3)ncnc2cc1O[C@H]1CCOC1 [AFATINIB] | 6.81 | – | 4.1 | – | 5.83 | 0.05 | – | – | – | 0.5 |
